In brackets after ≈: the same amount, converted by molar mass. Activity calls are given as the source filed them. The rule behind the calls is not given here.
Columns and labels:
[1] = Solubility in 0.01 N HCl solution in water; assay type: physicochemical
Procedure, shortened: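 Solubility measured in 0.01 N hydrogen chloride solution in water.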

[2] = Solubility in PBS buffer at pH 7.4; assay type: physicochemical
Procedure, shortened: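 Solubility measured in phosphate buffered saline, pH 7.4.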

[3] = Solubility in fasted state simulated intestinal fluid at pH 6.8; assay type: ADME
[4] = biological target: T1, Transient receptor potential cation channel subfamily A member 1 (Homo sapiens, UniProt O75762); experiment: Agonist activity at human TRPA1 by [45Ca2+] fluorimetry assay
[5] = Clearance in rat liver microsomes; assay type: ADME; settings: read-out: CLH
[6] = biological target: T1, Transient receptor potential cation channel subfamily A member 1; experiment: Antagonist activity at human TRPA1 assessed as inhibition of AITC-induced calcium uptake by [45Ca2+] fluorimetry assay
Procedure, shortened: (§1)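 Antagonism read by 45Ca2+ fluorimetry in cells expressing rat or human TRPA1. IC50 determined. Where no IC50 was obtained, % inhibition was measured at a single 2 μM point.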

[7] = Clearance in human liver microsomes; assay type: ADME; settings: read-out: CLH
[8] = biological target: T2, Transient receptor potential cation channel subfamily A member 1 (Rattus norvegicus, UniProt Q6RI86); experiment: Antagonist activity at rat TRPA1 assessed as inhibition of AITC-induced calcium uptake by [45Ca2+] fluorimetry assay; procedure, shortened: as §1
[9] = biological target: T2, Transient receptor potential cation channel subfamily A member 1; experiment: Agonist activity at rat TRPA1 by [45Ca2+] fluorimetry assay
[10] = Clearance in Sprague-Dawley rat at 0.5 mg/kg, iv; assay type: ADME, organism-based; set-up: dose 0.5 mg/kg, route intravenous; settings: in vivo
Procedure, shortened: (§2)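 Male Sprague-Dawley rats (n = 3) given 0.5 mg/kg iv in DMSO.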

[11] = Volume of distribution at steady state in Sprague-Dawley rat at 0.5 mg/kg, iv; assay type: ADME, organism-based; set-up: dose 0.5 mg/kg, route intravenous; settings: in vivo, read-out: Vdss; procedure, shortened: as §2
Rattus norvegicus [12] = experiment: Unbound clearance in Sprague-Dawley rat at 0.5 mg/kg, iv; assay type: ADME, organism-based; set-up: dose 0.5 mg/kg, route intravenous; settings: in vivo; procedure, shortened: as §2
[13] = Fraction unbound in rat plasma by equilibrium dialysis method; assay type: ADME, cell-free
[14] = Half life in Sprague-Dawley rat at 0.5 mg/kg, iv; assay type: ADME, organism-based; set-up: dose 0.5 mg/kg, route intravenous; settings: in vivo; procedure, shortened: as §2
Rattus norvegicus [15] = experiment: fCmax in fasted Sprague-Dawley rat at 10 mg/kg, po; assay type: ADME, organism-based; set-up: dose 10 mg/kg, route oral; settings: in vivo
Procedure, shortened: (§3)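 Male Sprague-Dawley rats (n = 3) dosed po in 2% HPMC, 1% Tween 80 in H2O, pH 2.2 with MSA. Animals fasted during the PK study.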

[16] = Oral bioavailability in fasted Sprague-Dawley rat at 10 mg/kg; assay type: ADME, organism-based; settings: in vivo; procedure, shortened: as §3
Rattus norvegicus [17] = organism: Rattus norvegicus; settings: Harlan Sprague-Dawley, 100 mg/kg
Plasma [18] = experiment: Unbound plasma concentration in Harlan Sprague-Dawley rat model of AITC-induced flinching at 100 mg/kg, po after 1 hr; assay type: ADME, organism-based; set-up: dose 100 mg/kg, route oral; settings: in vivo
Procedure, shortened: (§4)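 Male Harlan Sprague-Dawley rats dosed orally in 2% HPMC/1% Tween-80, with a 0.1% AITC paw challenge at 1 h. Unbound plasma concentration determined with n=8, 6 and 8 for the 10, 30 and 100 mg/kg doses respectively.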

[19] = biological target: T1, Transient receptor potential cation channel subfamily A member 1; experiment: Antagonist activity at human TRPA1 assessed as inhibition of AITC-induced calcium uptake at 2 uM by [45Ca2+] fluorimetry assay
Procedure, shortened: (§5)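 45Ca2+ uptake fluorimetry in cells expressing rat or human TRPA1, run in parallel for both species. The value is single-point percent inhibition at 2 µM test compound, reported when no IC50 was obtained. Compounds were also run without agonist to check for channel agonism.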

[20] = biological target: Transient receptor potential cation channel subfamily A member 1 (Rattus norvegicus) (UniProt Q6RI86); experiment: Antagonist activity at rat TRPA1 assessed as inhibition of AITC-induced calcium uptake at 2 uM by [45Ca2+] fluorimetry assay; procedure, shortened: as §5
Rattus norvegicus [21] = experiment: fCmax in fed Sprague-Dawley rat at 100 mg/kg, po; assay type: ADME, organism-based; set-up: dose 100 mg/kg, route oral; settings: in vivo
Procedure, shortened: (§6)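 Male Sprague-Dawley rats (n = 3) dosed po at 100 mg/kg in 2% HPMC, 1% Tween 80 in H2O, pH 2.2 with MSA. Animals fed during the PK study.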

Rattus norvegicus [22] = experiment: fCmax in fasted Sprague-Dawley rat at 30 mg/kg, po; assay type: ADME, organism-based; set-up: dose 30 mg/kg, route oral; settings: in vivo; procedure, shortened: as §3
Rattus norvegicus [23] = experiment: Effect on open filed activity in Harlan Sprague-Dawley rat model of AITC-induced flinching at 30 to 100 mg/kg, po; assay type: organism-based; set-up: dose 30-100 mg/kg, route oral; settings: in vivo
[24] = Ratio of fCmax in fed Sprague-Dawley rat at 100 mg/kg, po to IC50 for antagonist activity at rat TRPA1 by [45Ca2+] fluorimetry assay
Procedure, shortened: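 Male Sprague-Dawley rats (n = 3), fed, were given an oral dose in 2% HPMC, 1% Tween 80 in water, adjusted to pH 2.2 with MSA. The unbound Cmax from this PK study was divided by the rat TRPA1 IC50. That IC50 came from a 45Ca2+ fluorimetry antagonism assay in cells expressing rat TRPA1.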

[25] = Ratio of unbound plasma concentration in Harlan Sprague-Dawley rat model of AITC-induced flinching at 30 mg/kg, po after 1 hr to IC50 for antagonist activity at rat TRPA1 by [45Ca2+] fluorimetry assay; assay type: organism-based; set-up: dose 30 mg/kg, route oral; settings: in vivo
Procedure, shortened: (§7)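 Male Harlan Sprague-Dawley rats were dosed orally in 2% HPMC/1% Tween-80. After 1 h, 0.1% AITC was injected into the left ventral hind paw. Unbound plasma concentration was measured (n=8 at 10 and 100 mg/kg, n=6 at 30 mg/kg) and divided by the rat TRPA1 IC50. That IC50 came from a 45Ca2+ fluorimetry antagonism assay in cells expressing rat TRPA1.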

[26] = Ratio of unbound plasma concentration in Harlan Sprague-Dawley rat model of AITC-induced flinching at 100 mg/kg, po after 1 hr to IC50 for antagonist activity at rat TRPA1 by [45Ca2+] fluorimetry assay; assay type: organism-based; set-up: dose 100 mg/kg, route oral; settings: in vivo; procedure, shortened: as §7
Plasma [27] = experiment: Unbound plasma concentration in Harlan Sprague-Dawley rat model of AITC-induced flinching at 10 mg/kg, po after 1 hr; assay type: ADME, organism-based; set-up: dose 10 mg/kg, route oral; settings: in vivo; procedure, shortened: as §4
Plasma [28] = experiment: Unbound plasma concentration in Harlan Sprague-Dawley rat model of AITC-induced flinching at 30 mg/kg, po after 1 hr; assay type: ADME, organism-based; set-up: dose 30 mg/kg, route oral; settings: in vivo; procedure, shortened: as §4
[29] = Oral bioavailability in fed Sprague-Dawley rat at 100 mg/kg; assay type: ADME, organism-based; settings: in vivo; procedure, shortened: as §6
[30] = Oral bioavailability in fasted Sprague-Dawley rat at 30 mg/kg; assay type: ADME, organism-based; settings: in vivo; procedure, shortened: as §3
[31] = Ratio of unbound plasma concentration in Harlan Sprague-Dawley rat model of AITC-induced flinching at 10 mg/kg, po after 1 hr to IC50 for antagonist activity at rat TRPA1 by [45Ca2+] fluorimetry assay; assay type: organism-based; set-up: dose 10 mg/kg, route oral; settings: in vivo; procedure, shortened: as §7
Rattus norvegicus [32] = organism: Rattus norvegicus; settings: Harlan Sprague-Dawley, 30 to 100 mg/kg

T1 sequence (O75762 whole entry): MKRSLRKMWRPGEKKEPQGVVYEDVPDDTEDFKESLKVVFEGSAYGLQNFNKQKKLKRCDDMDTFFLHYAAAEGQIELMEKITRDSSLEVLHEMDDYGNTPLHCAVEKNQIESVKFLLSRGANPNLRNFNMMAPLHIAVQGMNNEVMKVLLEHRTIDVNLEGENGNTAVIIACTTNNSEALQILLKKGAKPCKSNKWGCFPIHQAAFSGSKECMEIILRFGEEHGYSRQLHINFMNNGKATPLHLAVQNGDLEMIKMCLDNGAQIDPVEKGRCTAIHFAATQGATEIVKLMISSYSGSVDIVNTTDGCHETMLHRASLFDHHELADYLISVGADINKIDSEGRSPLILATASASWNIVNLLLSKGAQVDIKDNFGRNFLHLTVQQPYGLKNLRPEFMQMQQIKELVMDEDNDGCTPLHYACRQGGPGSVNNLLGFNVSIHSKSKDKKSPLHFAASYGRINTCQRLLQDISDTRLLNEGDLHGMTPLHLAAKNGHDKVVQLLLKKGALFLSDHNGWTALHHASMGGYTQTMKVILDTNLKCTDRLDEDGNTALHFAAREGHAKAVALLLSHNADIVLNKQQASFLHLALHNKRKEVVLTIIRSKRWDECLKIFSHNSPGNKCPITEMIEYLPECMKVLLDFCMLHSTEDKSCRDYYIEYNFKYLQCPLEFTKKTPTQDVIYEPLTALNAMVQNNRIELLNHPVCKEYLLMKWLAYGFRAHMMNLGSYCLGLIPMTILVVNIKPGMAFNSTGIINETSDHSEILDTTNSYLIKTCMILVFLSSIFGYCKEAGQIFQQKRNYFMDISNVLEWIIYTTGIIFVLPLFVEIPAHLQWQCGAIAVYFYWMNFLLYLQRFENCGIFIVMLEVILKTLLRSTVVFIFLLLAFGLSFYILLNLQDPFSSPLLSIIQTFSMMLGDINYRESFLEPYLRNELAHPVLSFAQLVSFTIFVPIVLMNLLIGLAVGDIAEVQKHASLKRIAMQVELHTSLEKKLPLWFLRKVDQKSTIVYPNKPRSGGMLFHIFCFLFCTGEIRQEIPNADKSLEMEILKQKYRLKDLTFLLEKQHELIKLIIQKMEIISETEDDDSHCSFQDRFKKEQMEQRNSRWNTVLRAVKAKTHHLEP
T2 sequence (Q6RI86 whole entry): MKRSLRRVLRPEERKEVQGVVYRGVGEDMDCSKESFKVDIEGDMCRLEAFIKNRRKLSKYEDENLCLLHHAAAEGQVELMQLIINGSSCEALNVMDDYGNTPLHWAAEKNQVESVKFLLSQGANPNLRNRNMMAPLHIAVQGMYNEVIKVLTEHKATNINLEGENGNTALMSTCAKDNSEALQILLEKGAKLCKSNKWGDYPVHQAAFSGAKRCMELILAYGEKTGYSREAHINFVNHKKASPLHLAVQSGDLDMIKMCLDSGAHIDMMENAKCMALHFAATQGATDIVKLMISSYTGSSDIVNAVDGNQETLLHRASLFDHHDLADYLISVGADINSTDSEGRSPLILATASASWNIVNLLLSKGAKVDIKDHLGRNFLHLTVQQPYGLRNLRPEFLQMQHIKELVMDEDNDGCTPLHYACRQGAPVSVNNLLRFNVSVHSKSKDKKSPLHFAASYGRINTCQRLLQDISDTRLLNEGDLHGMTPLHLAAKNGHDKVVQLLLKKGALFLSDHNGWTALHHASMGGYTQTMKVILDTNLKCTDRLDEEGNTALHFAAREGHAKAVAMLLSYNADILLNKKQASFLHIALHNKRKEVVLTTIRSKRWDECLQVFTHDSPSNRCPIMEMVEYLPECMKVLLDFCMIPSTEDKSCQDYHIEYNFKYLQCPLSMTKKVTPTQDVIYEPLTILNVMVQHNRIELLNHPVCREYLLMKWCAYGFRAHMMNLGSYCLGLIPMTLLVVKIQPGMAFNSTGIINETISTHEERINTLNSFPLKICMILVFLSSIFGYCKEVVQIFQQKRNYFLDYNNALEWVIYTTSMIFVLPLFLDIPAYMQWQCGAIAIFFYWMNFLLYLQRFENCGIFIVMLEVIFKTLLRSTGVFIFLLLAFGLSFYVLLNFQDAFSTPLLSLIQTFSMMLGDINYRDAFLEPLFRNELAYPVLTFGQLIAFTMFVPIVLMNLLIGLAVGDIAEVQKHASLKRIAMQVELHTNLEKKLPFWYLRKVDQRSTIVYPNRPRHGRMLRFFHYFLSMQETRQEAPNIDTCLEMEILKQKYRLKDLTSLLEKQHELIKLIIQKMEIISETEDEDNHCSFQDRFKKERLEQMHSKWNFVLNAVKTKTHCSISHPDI
Sequence of Transient receptor potential cation channel subfamily A member 1 (Rattus norvegicus) (Q6RI86 whole entry): as above

SMILES	solubility [1]	solubility [2]	solubility [3]	EC50 [4]	microsomal CLint [5]	IC50 [6]	microsomal CLint [7]	IC50 [8]	EC50 [9]	also measured
COCCCOc1cccc([C@H]2NC(=S)Nc3c2oc2ccccc32)c1	1 µg/mL (≈ 2.71 µM)	1 µg/mL (≈ 2.71 µM)	23 µg/mL (≈ 62.4 µM)	> 40 µM	350 µL/min/mg	0.59 µM	90 µL/min/mg	0.23 µM	> 40 µM	–
COCCCOc1cccc([C@H]2NC(=S)NC3=C2C(=O)c2ccccc23)c1	5 µg/mL (≈ 13.1 µM)	4 µg/mL (≈ 10.5 µM)	12 µg/mL (≈ 31.5 µM)	> 40 µM	230 µL/min/mg	0.026 µM	150 µL/min/mg	0.019 µM	> 40 µM	clearance [10]: 48.3 mL/min/kg; Vd [11]: 4.7 L/kg; CL free (Rattus norvegicus [12]): 4830 mL/min/kg; fraction unbound [13]: 0.01; half-life [14]: 2.1 h; fCmax (Rattus norvegicus [15]): 0.005 µM; bioavailability [16]: 10%
S=C1Nc2c(oc3ncccc23)C(c2cccc(OCc3cccnc3)c2)N1 (centres undefined)	200 µg/mL (≈ 515 µM)	15 µg/mL (≈ 38.6 µM)	21 µg/mL (≈ 54.1 µM)	> 40 µM	40 µL/min/mg	0.94 µM	100 µL/min/mg	1.3 µM	> 40 µM	–
COCCCOc1cccc([C@@H]2NC(=S)Nc3c2oc2ncccc32)c1	–	–	–	–	–	> 40 µM	–	–	–	inhibition (Rattus norvegicus [17]): inactive; Cp(f) (Plasma [18]): 370 nM
COCCCOc1cncc(C2NC(=S)NC3=C2C(=O)c2ccccc23)c1 (centres undefined)	120 µg/mL (≈ 315 µM)	2.8 µg/mL (≈ 7.34 µM)	14 µg/mL (≈ 36.7 µM)	> 40 µM	200 µL/min/mg	1.2 µM	90 µL/min/mg	0.53 µM	> 40 µM	–
COCCCOc1ccnc(C2NC(=S)NC3=C2C(=O)c2ccccc23)c1 (centres undefined)	500 µg/mL (≈ 1310 µM)	62 µg/mL (≈ 163 µM)	39 µg/mL (≈ 102 µM)	> 40 µM	220 µL/min/mg	> 2 µM	43 µL/min/mg	> 2 µM	> 40 µM	inhibition [19]: 1%; inhibition [20]: 0%
COCCCOc1cccc([C@H]2NC(=S)Nc3c2oc2ncccc32)c1	28 µg/mL (≈ 75.8 µM)	21 µg/mL (≈ 56.8 µM)	46 µg/mL (≈ 125 µM)	> 40 µM	90 µL/min/mg	0.17 µM	30 µL/min/mg	0.045 µM	> 40 µM	clearance [10]: 50 mL/min/kg; fCmax (Rattus norvegicus [21]): 0.612 µM; fCmax (Rattus norvegicus [22]): 0.082 µM; Vd [11]: 4 L/kg; Activity (Rattus norvegicus [23]): Non-toxic; CL free (Rattus norvegicus [12]): 600 mL/min/kg; Ratio [24]: 14; fraction unbound [13]: 0.085; Ratio [25]: 5; Ratio [26]: 16; Cp(f) (Plasma [27]): 48 nM; Cp(f) (Plasma [28]): 220 nM; bioavailability [29]: 79%; half-life [14]: 1.2 h; bioavailability [30]: 13%; Ratio [31]: 1; Cp(f) (Plasma [18]): 740 nM; inhibition (Rattus norvegicus [32]): Active
COCCCOc1cccc(C2NC(=S)NC3=C2C(=O)c2ccccc23)c1 (racemic)	1 µg/mL (≈ 2.63 µM)	10 µg/mL (≈ 26.3 µM)	23 µg/mL (≈ 60.5 µM)	> 40 µM	–	0.03 µM	–	0.028 µM	> 40 µM	–
COCCCOc1cc(C2NC(=S)NC3=C2C(=O)c2ccccc23)ccn1 (centres undefined)	22 µg/mL (≈ 57.7 µM)	–	–	> 40 µM	350 µL/min/mg	> 40 µM	82 µL/min/mg	> 40 µM	> 40 µM	–
O=C1C2=C(NC(=S)NC2c2cccc(OCc3ccccn3)c2)c2ccccc21 (centres undefined)	1 µg/mL (≈ 2.5 µM)	10 µg/mL (≈ 25 µM)	200 µg/mL (≈ 501 µM)	> 40 µM	310 µL/min/mg	0.3 µM	180 µL/min/mg	0.23 µM	> 40 µM	–
COCCCOc1cccc(C2NC(=S)NC3=C2C(=O)c2ccccc23)n1 (centres undefined)	17 µg/mL (≈ 44.6 µM)	36 µg/mL (≈ 94.4 µM)	35 µg/mL (≈ 91.8 µM)	> 40 µM	230 µL/min/mg	0.97 µM	160 µL/min/mg	1 µM	> 40 µM	–
O=C1C2=C(NC(=S)NC2c2cccc(OCc3cccnc3)c2)c2ccccc21 (centres undefined)	140 µg/mL (≈ 350 µM)	1 µg/mL (≈ 2.5 µM)	15 µg/mL (≈ 37.5 µM)	> 40 µM	250 µL/min/mg	0.71 µM	150 µL/min/mg	0.36 µM	> 40 µM	–
COCCCOc1cccc(C2NC(=S)Nc3c2oc2c(F)cccc32)c1 (centres undefined)	14 µg/mL (≈ 36.2 µM)	17 µg/mL (≈ 44 µM)	66 µg/mL (≈ 171 µM)	> 40 µM	140 µL/min/mg	0.2 µM	70 µL/min/mg	0.14 µM	> 40 µM	–

From ChEMBL document CHEMBL3352604, “Development of novel azabenzofuran TRPA1 antagonists as in vivo tools” (Bioorg Med Chem Lett, 2014)
